What was measured:
[1] = system: Stomach; experiment: Biodistribution in Kunming mouse stomach assessed per organ at 1 uCi, iv after 30 mins by gamma counting; format: ADME, organism-based; settings: in vivo, 0.5 h
Summary of the method: (§1)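 Female normal KunMing mice, about 20 g. [125I]-labelled tracer (1 μCi) in 100 μL saline injected into the tail vein. Mice killed at set times after injection; organs removed, weighed and counted in a gamma counter. %ID/g of wet tissue calculated against diluted aliquots of the injected dose.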

[2] = system: Blood; experiment: Biodistribution in Kunming mouse blood at 1 uCi, iv after 60 mins by gamma counting; format: ADME, organism-based; settings: in vivo, 1 h; summary of the method: as §1
[3] = system: Brain; experiment: Biodistribution in Kunming mouse brain at 1 uCi, iv after 120 mins by gamma counting; format: ADME, organism-based; settings: in vivo, 2 h; summary of the method: as §1
[4] = system: Spleen; experiment: Biodistribution in Kunming mouse spleen at 1 uCi, iv after 2 mins by gamma counting; format: ADME, organism-based; settings: in vivo; summary of the method: as §1
[5] = system: Spleen; experiment: Biodistribution in Kunming mouse spleen at 1 uCi, iv after 120 mins by gamma counting; format: ADME, organism-based; settings: in vivo, 2 h; summary of the method: as §1
[6] = system: Brain; experiment: Biodistribution in Kunming mouse brain at 1 uCi, iv after 30 mins by gamma counting; format: ADME, organism-based; settings: in vivo, 0.5 h; summary of the method: as §1
[7] = system: Lung; experiment: Biodistribution in Kunming mouse lung at 1 uCi, iv after 120 mins by gamma counting; format: ADME, organism-based; settings: in vivo, 2 h; summary of the method: as §1
[8] = system: Muscle tissue; experiment: Biodistribution in Kunming mouse muscle at 1 uCi, iv after 2 mins by gamma counting; format: ADME, organism-based; settings: in vivo; summary of the method: as §1
[9] = system: Lung; experiment: Biodistribution in Kunming mouse lung at 1 uCi, iv after 15 mins by gamma counting; format: ADME, organism-based; settings: in vivo, 0.25 h; summary of the method: as §1
[10] = system: Blood; experiment: Biodistribution in Kunming mouse blood at 1 uCi, iv after 15 mins by gamma counting; format: ADME, organism-based; settings: in vivo, 0.25 h; summary of the method: as §1
[11] = Octanol-phosphate buffer partition coefficient, log D of the compound at pH 7.4; format: physicochemical
Summary of the method: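 Radiotracer added to premixed n-octanol (3 g) and PBS (0.05 M, pH 7.4; 3 g), and partitioned between the two phases.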

[12] = system: Spleen; experiment: Biodistribution in Kunming mouse spleen at 1 uCi, iv after 60 mins by gamma counting; format: ADME, organism-based; settings: in vivo, 1 h; summary of the method: as §1
[13] = system: Blood; experiment: Biodistribution in Kunming mouse blood at 1 uCi, iv after 30 mins by gamma counting; format: ADME, organism-based; settings: in vivo, 0.5 h; summary of the method: as §1
[14] = system: Lung; experiment: Biodistribution in Kunming mouse lung at 1 uCi, iv after 2 mins by gamma counting; format: ADME, organism-based; settings: in vivo; summary of the method: as §1
[15] = system: Spleen; experiment: Biodistribution in Kunming mouse spleen at 1 uCi, iv after 15 mins by gamma counting; format: ADME, organism-based; settings: in vivo, 0.25 h; summary of the method: as §1
[16] = system: Stomach; experiment: Biodistribution in Kunming mouse stomach assessed per organ at 1 uCi, iv after 60 mins by gamma counting; format: ADME, organism-based; settings: in vivo, 1 h
[17] = system: Kidney; experiment: Biodistribution in Kunming mouse kidney at 1 uCi, iv after 120 mins by gamma counting; format: ADME, organism-based; settings: in vivo, 2 h; summary of the method: as §1
[18] = system: Lung; experiment: Biodistribution in Kunming mouse lung at 1 uCi, iv after 60 mins by gamma counting; format: ADME, organism-based; settings: in vivo, 1 h; summary of the method: as §1
[19] = system: Liver; experiment: Biodistribution in Kunming mouse liver at 1 uCi, iv after 15 mins by gamma counting; format: ADME, organism-based; settings: in vivo, 0.25 h; summary of the method: as §1
[20] = system: Stomach; experiment: Biodistribution in Kunming mouse stomach assessed per organ at 1 uCi, iv after 120 mins by gamma counting; format: ADME, organism-based; settings: in vivo, 2 h; summary of the method: as §1
[21] = system: Liver; experiment: Biodistribution in Kunming mouse liver at 1 uCi, iv after 120 mins by gamma counting; format: ADME, organism-based; settings: in vivo, 2 h; summary of the method: as §1
[22] = system: Heart; experiment: Biodistribution in Kunming mouse heart at 1 uCi, iv after 15 mins by gamma counting; format: ADME, organism-based; settings: in vivo, 0.25 h; summary of the method: as §1
[23] = system: Kidney; experiment: Biodistribution in Kunming mouse kidney at 1 uCi, iv after 60 mins by gamma counting; format: ADME, organism-based; settings: in vivo, 1 h; summary of the method: as §1
[24] = system: Brain; experiment: Biodistribution in Kunming mouse brain at 1 uCi, iv after 60 mins by gamma counting; format: ADME, organism-based; settings: in vivo, 1 h; summary of the method: as §1
[25] = system: Blood; experiment: Biodistribution in Kunming mouse blood at 1 uCi, iv after 2 mins by gamma counting; format: ADME, organism-based; settings: in vivo; summary of the method: as §1
[26] = system: Heart; experiment: Biodistribution in Kunming mouse heart at 1 uCi, iv after 2 mins by gamma counting; format: ADME, organism-based; settings: in vivo; summary of the method: as §1
[27] = system: Spleen; experiment: Biodistribution in Kunming mouse spleen at 1 uCi, iv after 30 mins by gamma counting; format: ADME, organism-based; settings: in vivo, 0.5 h; summary of the method: as §1
[28] = system: Brain; experiment: Biodistribution in Kunming mouse brain at 1 uCi, iv after 15 mins by gamma counting; format: ADME, organism-based; settings: in vivo, 0.25 h; summary of the method: as §1
[29] = system: Lung; experiment: Biodistribution in Kunming mouse lung at 1 uCi, iv after 30 mins by gamma counting; format: ADME, organism-based; settings: in vivo, 0.5 h; summary of the method: as §1
[30] = system: Brain; experiment: Biodistribution in Kunming mouse brain at 1 uCi, iv after 2 mins by gamma counting; format: ADME, organism-based; settings: in vivo; summary of the method: as §1
[31] = system: Kidney; experiment: Biodistribution in Kunming mouse kidney at 1 uCi, iv after 30 mins by gamma counting; format: ADME, organism-based; settings: in vivo, 0.5 h; summary of the method: as §1
[32] = system: Muscle tissue; experiment: Biodistribution in Kunming mouse muscle at 1 uCi, iv after 60 mins by gamma counting; format: ADME, organism-based; settings: in vivo, 1 h; summary of the method: as §1
[33] = system: Heart; experiment: Biodistribution in Kunming mouse heart at 1 uCi, iv after 60 mins by gamma counting; format: ADME, organism-based; settings: in vivo, 1 h; summary of the method: as §1
[34] = system: Kidney; experiment: Biodistribution in Kunming mouse kidney at 1 uCi, iv after 15 mins by gamma counting; format: ADME, organism-based; settings: in vivo, 0.25 h; summary of the method: as §1
[35] = system: Stomach; experiment: Biodistribution in Kunming mouse stomach assessed per organ at 1 uCi, iv after 15 mins by gamma counting; format: ADME, organism-based; settings: in vivo, 0.25 h; summary of the method: as §1
[36] = system: Liver; experiment: Biodistribution in Kunming mouse liver at 1 uCi, iv after 30 mins by gamma counting; format: ADME, organism-based; settings: in vivo, 0.5 h; summary of the method: as §1
[37] = system: Liver; experiment: Biodistribution in Kunming mouse liver at 1 uCi, iv after 60 mins by gamma counting; format: ADME, organism-based; settings: in vivo, 1 h; summary of the method: as §1
[38] = system: Blood; experiment: Biodistribution in Kunming mouse blood at 1 uCi, iv after 120 mins by gamma counting; format: ADME, organism-based; settings: in vivo, 2 h; summary of the method: as §1
[39] = system: Muscle tissue; experiment: Biodistribution in Kunming mouse muscle at 1 uCi, iv after 15 mins by gamma counting; format: ADME, organism-based; settings: in vivo, 0.25 h; summary of the method: as §1
[40] = system: Heart; experiment: Biodistribution in Kunming mouse heart at 1 uCi, iv after 30 mins by gamma counting; format: ADME, organism-based; settings: in vivo, 0.5 h; summary of the method: as §1
[41] = system: Muscle tissue; experiment: Biodistribution in Kunming mouse muscle at 1 uCi, iv after 30 mins by gamma counting; format: ADME, organism-based; settings: in vivo, 0.5 h; summary of the method: as §1
[42] = system: Liver; experiment: Biodistribution in Kunming mouse liver at 1 uCi, iv after 2 mins by gamma counting; format: ADME, organism-based; settings: in vivo; summary of the method: as §1
[43] = system: Kidney; experiment: Biodistribution in Kunming mouse kidney at 1 uCi, iv after 2 mins by gamma counting; format: ADME, organism-based; settings: in vivo; summary of the method: as §1
[44] = system: Muscle tissue; experiment: Biodistribution in Kunming mouse muscle at 1 uCi, iv after 120 mins by gamma counting; format: ADME, organism-based; settings: in vivo, 2 h; summary of the method: as §1
[45] = system: Heart; experiment: Biodistribution in Kunming mouse heart at 1 uCi, iv after 120 mins by gamma counting; format: ADME, organism-based; settings: in vivo, 2 h; summary of the method: as §1
[46] = system: Stomach; experiment: Biodistribution in Kunming mouse stomach assessed per organ at 1 uCi, iv after 2 mins by gamma counting; format: ADME, organism-based; settings: in vivo; summary of the method: as §1

Drug uptake [1]: 5.11 %ID
Drug uptake [2]: 6.7 % ID/g
Drug uptake [3]: 0.59 % ID/g
Drug uptake [4]: 9.14 % ID/g
Drug uptake [5]: 7.21 % ID/g
Drug uptake [6]: 0.39 % ID/g
Drug uptake [7]: 7.08 % ID/g
Drug uptake [8]: 1.61 % ID/g
Drug uptake [9]: 16.37 % ID/g
Drug uptake [10]: 7.99 % ID/g
logD [11]: 3.07
Drug uptake [12]: 6.38 % ID/g
Drug uptake [13]: 6.18 % ID/g
Drug uptake [14]: 26.17 % ID/g
Drug uptake [15]: 11.2 % ID/g
Drug uptake [16]: 8.9 %ID
Drug uptake [17]: 6.33 % ID/g
Drug uptake [18]: 10.45 % ID/g
Drug uptake [19]: 46.86 % ID/g
Drug uptake [20]: 20.22 %ID
Drug uptake [21]: 11 % ID/g
Drug uptake [22]: 6.25 % ID/g
Drug uptake [23]: 6.42 % ID/g
Drug uptake [24]: 0.5 % ID/g
Drug uptake [25]: 11.21 % ID/g
Drug uptake [26]: 5.08 % ID/g
Drug uptake [27]: 9.4 % ID/g
Drug uptake [28]: 0.44 % ID/g
Drug uptake [29]: 12.95 % ID/g
Drug uptake [30]: 0.5 % ID/g
Drug uptake [31]: 5.92 % ID/g
Drug uptake [32]: 3.95 % ID/g
Drug uptake [33]: 5.33 % ID/g
Drug uptake [34]: 6.61 % ID/g
Drug uptake [35]: 2.6 %ID
Drug uptake [36]: 26.91 % ID/g
Drug uptake [37]: 15.74 % ID/g
Drug uptake [38]: 6.85 % ID/g
Drug uptake [39]: 2.23 % ID/g
Drug uptake [40]: 5.55 % ID/g
Drug uptake [41]: 2.12 % ID/g
Drug uptake [42]: 45.73 % ID/g
Drug uptake [43]: 4.82 % ID/g
Drug uptake [44]: 2.83 % ID/g
Drug uptake [45]: 4.18 % ID/g
Drug uptake [46]: 0.39 %ID
Structure (SMILES): COc1ccc(/C=C/c2ccc(-c3ccc([125I])s3)s2)cc1

Source: ChEMBL document CHEMBL1795269, “Novel (E)-5-styryl-2,2'-bithiophene derivatives as ligands for β-amyloid plaques” (Eur J Med Chem, 2011)
